Screening results: PubChem BioAssay, The Scripps Research Institute Molecular Screening Center
Compounds with a hit are over-represented: about 1.8% of the library has one in this group of screens.
SIAE primary = human SIAE inhibitors, primary screen, biochemical, fluorescence polarization, FP-Rh probe, 1536-well HTS. SIAE FP-Rh probe binding. AID 1053197, 2014. Sialate O-acetylesterase (Homo sapiens), Q9HAT2. 370,000 tested, 0.69% active. inhibition, % at 9.66 µM;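 active = inhibition above a cutoff: mean of compounds within the control limits plus 3 SD of those, cut at about 17% in these data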;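 note: 0% = plate median of compound wells and 100% = probe without SIAE protein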
TCR-CD3 inh = inhibitors of human TCR-CD3 interaction, primary screen, biochemical, fluorescence, TAMRA-labeled TCR probe; T-cell receptor (TCR); inhibition, % at 9.4 µM; 360,000 tested, 0.37% active; AID 651800, 2012; in the data active = inhibition above about 19%;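 note: recombinant mutant TCR 2C K166C tagged with TAMRA read by polarization; 0% = receptor in buffer alone and 100% = receptor with positive control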
Tn6 DDE FP = inhibitors of Tn6 peptide binding to fibrin DD(E), primary screen, biochemical, fluorescence polarization, human fibrin, Tn6 probe; Fibrinogen beta chain (Homo sapiens), P02675; Fibrin DD(E) TRITC-Tn6 fluorescence polarization displacement; inhibition, % at 8.3 µM; 370,000 tested, 0.21% active;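 active = inhibition above a per-campaign cutoff: mean of compounds within control limits plus 3 SD, cut at about 15% in these data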;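 note: 0% = median of all compound wells on the plate and 100% = blocking peptide control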
Tn7 DDE FP = inhibitors of Tn7 peptide binding to fibrin DD(E), primary screen, biochemical, fluorescence polarization, human fibrin, Tn7 probe; inhibition, % at 8.3 µM; FP displacement of FITC-Tn7 peptide from fibrin DD(E); 0% = median of compound wells per plate; Fibrinogen beta chain (Homo sapiens), P02675; 370,000 tested, 0.13% active;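 active = inhibition above the mean of compounds falling within the control limits plus 3 SD of them, cut at about 14% in these data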;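 note: 0% = plate median of compound wells and 100% = 10 µM Aha-Tn7 peptide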
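Test system: human clot-derived fibrin DD(E) complex / Quantity: 2 µM final DD(E) protein / Incubation: 10 min plus 3 h, room temperature / Measured by: fluorescence polarization / Benchmarks: high control of 10 µM Aha-Tn7 peptide / Replicates: singlicate testing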
HTRA1 inh = HTRA1 serine protease inhibitors, primary screen, biochemical, fluorescence polarization, HTS; 340,000 tested, 0.5% active; Q92743; inhibition, % at 5.96 µM; recombinant HTRA1, FP-rhodamine activity-based probe; AID 504803, 2011; in the data active = inhibition above about 36%;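 note: 0% = enzyme with DMSO and 100% = wells lacking enzyme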
Target sequence (Q92743 whole entry, looked up): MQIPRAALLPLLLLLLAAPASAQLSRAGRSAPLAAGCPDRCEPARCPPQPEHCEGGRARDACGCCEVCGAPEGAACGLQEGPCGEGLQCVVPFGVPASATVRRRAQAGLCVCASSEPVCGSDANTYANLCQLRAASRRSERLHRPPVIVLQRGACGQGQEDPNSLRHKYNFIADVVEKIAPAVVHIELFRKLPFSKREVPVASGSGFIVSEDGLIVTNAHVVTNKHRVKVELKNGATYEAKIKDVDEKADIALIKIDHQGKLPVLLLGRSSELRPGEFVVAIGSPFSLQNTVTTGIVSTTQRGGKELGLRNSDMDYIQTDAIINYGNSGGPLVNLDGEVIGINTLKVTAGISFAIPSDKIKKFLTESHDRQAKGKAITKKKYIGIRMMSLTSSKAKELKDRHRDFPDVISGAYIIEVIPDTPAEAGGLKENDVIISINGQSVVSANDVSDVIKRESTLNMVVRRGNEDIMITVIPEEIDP
mABHD4 FP = ABHD4 inhibitors, primary screen, biochemical, fluorescence polarization, mouse; (Lyso)-N-acylphosphatidylethanolamine lipase (Mus musculus), Q8VD66; purified mABHD4, FP-Rh probe fluorescence polarization; inhibition, % at 8.92 µM; 370,000 tested, 0.54% active; AID 720543, 2013;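 active = inhibition exceeding the mean over every tested compound plus 3 SD, cut at about 30% in these data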;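 note: 0% = plate median of compound wells and 100% = S159A mutant with DMSO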
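Test system: mABHD4 protein | Buffer or medium: HEPES pH 7.0 buffer, 150 mM NaCl, 0.01% Pluronic F-127 | Probe or stimulus: FP-Rh fluorescent activity-based probe, added after compound pre-incubation | Timing: Pre-incubation 45 min, probe exposure 60 min, at 25 °C | Technique: Fluorescence polarization, excitation 525 nm, emission 598 nm, BODIPY TMR filters | Repeats: Single well per compound (singlicate)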
mABHD4 conf = ABHD4 inhibitors, retest, confirmation, biochemical, fluorescence polarization, mouse | shares compounds with mABHD4 FP | 1,800 tested, 55% active | purified mABHD4, FP-Rh probe fluorescence polarization | inhibition, % at 8.92 µM;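 active = mean inhibition across replicates above the hit cutoff set in the primary screen, cut at about 30% in these data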;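 note: 0% = wild-type ABHD4 with DMSO and 100% = catalytically dead S159A mutant with DMSO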
* marks the source's active call; other numbers are inactive results; nt = no result shown; + = active, no number; ! = not active in a repeat.

SMILES | SIAE primary | TCR-CD3 inh | Tn6 DDE FP | Tn7 DDE FP | HTRA1 inh | mABHD4 FP | mABHD4 conf
CCOc1ccc(/C=C2\SC(=S)N(Nc3ccccc3)C2=O)cc1OC | 8 | 1 | -1 | 3 | -11 | 10 | nt
COc1cccc(NC(=O)c2ccc(-c3ccc([N+](=O)[O-])cc3)o2)c1 | -4 | 7 | 5 | 5 | -18 | -8 | nt
C(=C\c1ccccc1)/C=N/Nc1nc2ccccc2s1 | -1 | -15 | -9 | 0 | -15 | 8 | nt
C=C[C@]1(C)C=C2C(=O)[C@@]3(O)OC(=O)[C@@]4(CCCC(C)(C)[C@H]34)[C@@]2(O)CC1 | 10 | -8 | -4 | -5 | nt | 52* | 3
CCCCCCN1CCS(=O)(=O)N(Cc2ccc(C)cc2)C(C(=O)OC)C1 (configuration not stated) | 6 | nt | 0 | 3 | nt | 2 | nt
O=C(O)c1cc([N+](=O)[O-])c(NCCC2=CCCCC2)c([N+](=O)[O-])c1 | 6 | 0 | -3 | 4 | -6 | 55* | 66*
CCC/C=N/Nc1nc2ccccc2s1 | 7 | -9 | -1 | -4 | 28 | 50* | 17
Nc1ccc(O)cc1C(=O)OCC(=O)c1ccc(C2CCCCC2)cc1 | 13 | 3 | -13 | 0 | 29 | 53* | 39*
N#CC1=C(N)Oc2cc(N)ccc2C1c1ccccc1Cl (configuration not stated) | 1 | 0 | -11 | 0 | 3 | 30* | -4
CC(C)N1Cc2nnn(Cc3ccc(F)cc3)c2-c2cc(F)ccc2S1(=O)=O | -6 | nt | 5 | -4 | nt | -11 | nt
CCOc1cc(/C=C2/C(=O)NN(c3cccc(Cl)c3)C2=O)ccc1O | 6 | -5 | 0 | 0 | -4 | 36* | 38*
Cc1ccc2c(c1)c(Sc1ccccc1)c(CC(=O)O)n2C | 2 | -2 | 6 | -5 | 1 | 30* | 35*
O=C(O)c1[nH]c2ccccc2c1C(c1c(F)cccc1Cl)c1c(C(=O)O)[nH]c2ccccc12 | 5 | 10 | -1 | -3 | -3 | 42* | 50*
CCCCN(C)c1c(C)nc2ccc(C(=O)Nc3cc(-c4ccccc4)ccc3OC)cn12 | 4 | 8 | 2 | 5 | nt | 40* | 56*
C#CCN1CC(N(C)CCOC(=O)c2occ3ccccc23)CS1(=O)=O (configuration not stated) | 0 | nt | -2 | -4 | nt | 0 | nt
Cn1c(=O)c2c(nc(SCc3nn[nH]n3)n2Cc2ccccc2F)n(C)c1=O | 6 | 5 | 4 | 3 | 8 | + | 7
Cc1cc(C)nc(OC(C(=O)O)C(OCCc2ccccc2)(c2ccc(F)cc2)c2ccc(F)cc2)n1 (configuration not stated) | 0 | -4 | 1 | 4 | -10 | 40* | 43*
CCN=c1scc(C)n1/N=C/c1cc(Br)c(O)c(Br)c1 | 12 | 3 | -5 | -5 | 27 | 55* | 66*
CCOC(=O)C(=O)NCc1ccc(/C=C2/N=C(C)C(C(=O)OCC)=C2O)o1 | 3 | 6 | -8 | -9 | 8 | 15 | nt
C=CCN1[C@H](C)COc2cccc(N3CCCC3)c2S1(=O)=O | 4 | nt | -5 | 5 | nt | 2 | nt
F[B-](F)(F)COc1ccccc1 | 3 | -1 | 2 | -3 | -3 | 68* | 36*
Cc1cc(C)nc(OC(C(=O)O)C(OCC(C)C)(c2ccccc2)c2ccccc2)n1 (configuration not stated) | -3 | -6 | 3 | 4 | 1 | 11 | nt
C[C@@H]1C[C@H]2[C@@H](Cc3ccccc3)C(=O)N3[C@H](c4ccccc4)[C@H](C)C[C@H]3[C@@H](Cc3ccccc3)C(=O)N2[C@@H]1c1ccccc1 | 9 | nt | -4 | 0 | nt | 50* | 39*
COc1cc(N(C(C)=O)c2ccc(O)c(C(=O)O)c2)c2ncccc2c1 | 13 | 15 | 0 | -12 | 16 | 31* | 47*
O=C(c1ccc(C#Cc2ccccc2)cc1)N1CCC(O)CC1 | 0 | nt | 2 | -3 | nt | -3 | nt
SMILES | SIAE primary | TCR-CD3 inh | Tn6 DDE FP | Tn7 DDE FP | HTRA1 inh | mABHD4 FP | mABHD4 conf
OCCOCCN1CCN(C2=Nc3ccccc3Sc3ccccc32)CC1 | -4 | -6 | 4 | 7 | 4 | -4 | nt
Cc1ccccc1NC(=O)Cc1nc(COC(=O)c2cc([N+](=O)[O-])ccc2NCCO)cs1 | -6 | -10 | -1 | -11 | -17 | 40* | 19
C#CCNC(=O)CSCc1nc(-c2ccc(OCC)cc2)oc1C | 3 | nt | -6 | -1 | nt | 4 | nt
COCCNC(=O)CC(c1ccccc1)c1ccccc1 | -6 | 8 | -1 | 9 | -1 | 1 | nt
CC1=C(CCN2CCN(C3CCCC3)C(CCO)C2)C(C)(C)CCC1 (configuration not stated) | 2 | -2 | -5 | 0 | -9 | 61* | -12
CCC[C@H]1[C@@H](NCc2cccs2)CC[C@@]23CCCN2C(=O)CCC[C@@H]13 | 5 | nt | -2 | 0 | nt | 0 | nt
Cc1ccn2c(NCc3ccccc3)c(-c3cccc(SC4CCCCC4)c3)nc2c1 | 14 | 0 | -2 | 1 | 4 | 30* | 31*!
O=C([C@@H]1C[C@H]1c1ccccc1)N1CC[C@H]2[C@H](CCCN2Cc2cc(F)cc(F)c2)C1 | 0 | nt | -1 | -5 | nt | -1 | nt
CC1(C)Nc2ccc(O)cc2-c2c1ssc2=S | 3 | -4 | 6 | -5 | 20 | 37* | 32*
CC(=O)c1ccc(N2CCN(C(=O)c3ccc4c(=O)[nH]c5c(C(=O)NC6CCCC6)sc(=S)n5c4c3)CC2)cc1 | -5 | 7 | -7 | -6 | nt | 34* | 27
COc1ccccc1NS(=O)(=O)c1ccc(O)c(C(=O)OCc2cccc([N+](=O)[O-])c2)c1 | -2 | 1 | -4 | 2 | -12 | 32* | 38*
CC(=O)OCCCNc1cc(SCc2ccco2)c2nonc2c1[N+](=O)[O-] | 13 | 13 | -4 | 1 | 8 | 49* | 11
CCOC(=O)Cn1cc(CN2CCS(=O)(=O)N(Cc3ccc(Cl)cc3)C(C(=O)OC)C2)nn1 (configuration not stated) | 1 | nt | -8 | -4 | nt | 2 | nt
O=C(N/N=C/c1cc2c(c([N+](=O)[O-])c1)OCO2)c1ccncc1 | 5 | 10 | -9 | -5 | 6 | 10 | nt
Cc1nc(NC(=O)/C=C/c2ccccc2)sc1C(=O)Nc1cccc(Cl)c1 | -7 | 3 | -7 | -2 | -16 | 0 | nt
